The record followed here is ChEMBL document CHEMBL1144486, “Synthesis, biological activity and molecular modelling of new trisubstituted 8-azaadenines with high affinity for A1 adenosine receptors” (Eur J Med Chem, 2007).

One experiment deals with T1, Adenosine receptor A1 (Bos taurus, UniProt P28190).
T1 sequence (P28190 whole entry): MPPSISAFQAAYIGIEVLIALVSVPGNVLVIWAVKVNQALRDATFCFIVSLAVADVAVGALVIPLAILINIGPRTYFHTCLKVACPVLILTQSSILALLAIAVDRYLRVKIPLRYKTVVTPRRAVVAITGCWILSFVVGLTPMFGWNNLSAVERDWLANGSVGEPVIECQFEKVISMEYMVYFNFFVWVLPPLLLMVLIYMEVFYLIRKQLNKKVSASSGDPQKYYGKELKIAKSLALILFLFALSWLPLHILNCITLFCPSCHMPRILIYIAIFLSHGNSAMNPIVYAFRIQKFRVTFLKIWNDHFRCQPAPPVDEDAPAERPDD
Nature of the experiment: Displacement of [3H]DPCPX from bovine cerebral cortex adenosine A1 receptor. The class given is tissue-based. In short, it runs like this: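 Nonspecific binding defined with CPA. Reaction stopped by dilution with ice-cold 50 mM Tris-HCl, then GF/C filtration and three washes. Bound radioactivity counted by liquid scintillation. Each test repeated until at least three consistent results were obtained and averaged for Ki.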
For orientation: Displacement assays read how much labelled ligand stays bound in the presence of the test substance.

Experiment [1] deals with Adenosine receptor A2a (Homo sapiens) (UniProt P29274). Nature of the experiment: Displacement of [3H]ZM-241385 from human recombinant adenosine A2A receptor expressed in CHO cells at 1 uM. Type of experiment: cell-based. In a few lines: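 Membranes from CHO cells expressing recombinant human A2A receptor incubated 120 min at 25 °C with 4 nM [3H]ZM241385 and a single compound concentration, in duplicate, in Tris-HCl buffer. Nonspecific binding defined with NECA. Percent inhibition of specific binding recorded.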
Adenosine receptor A2a (Homo sapiens), sequence (P29274 whole entry): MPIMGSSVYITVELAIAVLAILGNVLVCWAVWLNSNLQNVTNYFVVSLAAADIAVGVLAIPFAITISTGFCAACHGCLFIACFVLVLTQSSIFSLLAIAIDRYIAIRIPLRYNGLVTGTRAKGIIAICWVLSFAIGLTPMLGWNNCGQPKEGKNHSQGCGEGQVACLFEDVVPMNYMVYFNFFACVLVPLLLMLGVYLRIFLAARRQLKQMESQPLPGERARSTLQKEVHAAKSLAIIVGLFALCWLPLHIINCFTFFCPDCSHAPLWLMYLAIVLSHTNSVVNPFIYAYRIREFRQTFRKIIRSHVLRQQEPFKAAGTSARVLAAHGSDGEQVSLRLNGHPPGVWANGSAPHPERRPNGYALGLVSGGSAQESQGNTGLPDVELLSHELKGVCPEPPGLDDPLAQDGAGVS

Experiment [2] concerns the target T2, Adenosine receptor A3 (Homo sapiens) (UniProt P0DMS8).
T2 sequence (whole entry): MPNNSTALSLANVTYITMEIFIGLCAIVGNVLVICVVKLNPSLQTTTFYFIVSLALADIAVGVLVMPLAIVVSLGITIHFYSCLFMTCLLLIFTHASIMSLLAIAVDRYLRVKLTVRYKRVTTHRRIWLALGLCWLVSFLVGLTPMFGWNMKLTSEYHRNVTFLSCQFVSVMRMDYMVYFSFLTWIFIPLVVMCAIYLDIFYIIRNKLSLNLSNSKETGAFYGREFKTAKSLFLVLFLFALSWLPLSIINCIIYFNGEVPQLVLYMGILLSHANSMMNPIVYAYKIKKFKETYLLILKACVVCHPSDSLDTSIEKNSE
The experiment in a line: Displacement of [3H]NECA from human recombinant adenosine A3 receptor expressed in CHO cells at 1 uM. The class given is cell-based. In short, it runs like this: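 Membranes from CHO cells expressing recombinant human A3 receptor incubated 120 min at 25 °C with 6 nM [3H]NECA and a single compound concentration, in duplicate, in Tris-HCl buffer. Nonspecific binding defined with R-PIA. Percent inhibition of specific binding recorded.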

SMILES strings stand for the structures. Some results are limits rather than exact numbers.

A word on the Ki: it is the dissociation constant of the complex between target and ligand, obtained from inhibition or displacement. Low readings indicate a stronger hold on the target, high ones a looser hold on the target. A word on the inhibition: it is the change of the read-out against control, counted positive when it falls.

`CNc1nc(-c2ccccc2)nc2c1nnn2Cc1ccccc1Cl` showed a Ki at Adenosine receptor A1 of 191 nM. The inhibition in experiment [1] and in experiment [2] was less than 50% in each case.
Take `CCCNc1nc(-c2ccccc2)nc2c1nnn2Cc1ccccc1F`: the affinity on Adenosine receptor A1, expressed as Ki, was 3.2 nM. For the same compound, the inhibition in experiment [1] and in experiment [2] was less than 50% each time.
`OCCNc1nc(-c2ccccc2)nc2c1nnn2Cc1ccccc1`: at Adenosine receptor A1, the Ki worked out at 38 nM. Also, the inhibition in experiment [1] and in experiment [2] was less than 50% throughout.
`OCCCNc1nc(-c2ccccc2)nc2c1nnn2Cc1ccccc1` registered an inhibitory constant (Ki) at Adenosine receptor A1 of 21.4 nM. Besides, the inhibition in experiment [1] and in experiment [2] was less than 50% in each case.
`CCCCCCNc1nc(-c2ccccc2)nc2c1nnn2Cc1ccccc1` displayed a Ki on Adenosine receptor A1 of 13.2 nM. Moreover, the inhibition in experiment [1] and in experiment [2] was less than 50% in each case.
`OCCCNc1nc(-c2ccccc2)nc2c1nnn2Cc1ccccc1F` returned a Ki at Adenosine receptor A1 of 3.7 nM. The inhibition in experiment [1] and in experiment [2] was less than 50% throughout.
`CCCCNc1nc(-c2ccccc2)nc2c1nnn2Cc1ccccc1` showed a Ki at Adenosine receptor A1 of 11 nM. Further, the inhibition in experiment [1] and in experiment [2] was less than 50% throughout.
In turn, `Fc1ccccc1Cn1nnc2c(NC3CC3)nc(-c3ccccc3)nc21` came in with a Ki at Adenosine receptor A1 of 15 nM. Further, the inhibition in experiment [1] and in experiment [2] was less than 50% in each case.
The compound `CCCCNc1nc(-c2ccccc2)nc2c1nnn2Cc1ccccc1Cl` came in with a Ki on Adenosine receptor A1 of 79 nM. Also, the inhibition in experiment [1] and in experiment [2] was less than 50% each time.
As to `Clc1ccccc1Cn1nnc2c(NC3CCC3)nc(-c3ccccc3)nc21`, on Adenosine receptor A1, the Ki came out at 24 nM. The inhibition in experiment [1] and in experiment [2] was less than 50% each time.
As for `FC(F)(F)c1ccccc1Cn1nnc2c(NC3CC3)nc(-c3ccccc3)nc21`, the affinity at Adenosine receptor A1, expressed as Ki, was 7.8 nM. Also, the inhibition in experiment [1] and in experiment [2] was less than 50% each time.
As to `OCCNc1nc(-c2ccccc2)nc2c1nnn2Cc1ccccc1Cl`, at Adenosine receptor A1, the Ki turned out to be 116 nM. Also, the inhibition in experiment [1] and in experiment [2] was less than 50% throughout.
In turn, `Clc1ccccc1Cn1nnc2c(NC3CCCCC3)nc(-c3ccccc3)nc21` gave a Ki at Adenosine receptor A1 of 34 nM. For the same compound, the inhibition in experiment [1] and in experiment [2] was less than 50% each time.
Consider `c1ccc(Cn2nnc3c(NC4CCC4)nc(-c4ccccc4)nc32)cc1`, for which the Ki at Adenosine receptor A1 was 5 nM. In addition, the inhibition in experiment [1] and in experiment [2] was less than 50% each time.
For the compound `CCCCCCNc1nc(-c2ccccc2)nc2c1nnn2Cc1ccccc1C(F)(F)F`, the inhibition in experiment [1] and in experiment [2] was less than 50% each time.
Take `CC(O)CNc1nc(-c2ccccc2)nc2c1nnn2Cc1ccccc1F` (stereo not given): on Adenosine receptor A1, the Ki was found to be 4.8 nM. Moreover, the inhibition in experiment [1] and in experiment [2] was less than 50% throughout.
Compound `CCCCCCNc1nc(-c2ccccc2)nc2c1nnn2Cc1ccccc1Cl` showed a Ki on Adenosine receptor A1 of 31 nM. In addition, the inhibition in experiment [1] and in experiment [2] was less than 50% throughout.
For `Fc1ccccc1Cn1nnc2c(NC3CCCC3)nc(-c3ccccc3)nc21`, at Adenosine receptor A1, the Ki was 6.7 nM. For the same compound, the inhibition in experiment [1] and in experiment [2] was less than 50% in each case.
`Fc1ccccc1Cn1nnc2c(NC3CCCCC3)nc(-c3ccccc3)nc21` returned a Ki on Adenosine receptor A1 of 1.15 nM. Moreover, the inhibition in experiment [1] and in experiment [2] was less than 50% in each case.
For the compound `OCCNc1nc(-c2ccccc2)nc2c1nnn2Cc1ccccc1C(F)(F)F`, the inhibition in experiment [1] and in experiment [2] was less than 50% throughout.
On Adenosine receptor A1, `CNc1nc(-c2ccccc2)nc2c1nnn2Cc1ccccc1` showed a Ki of 353 nM. Besides, the inhibition in experiment [1] and in experiment [2] was less than 50% throughout.
For the compound `CCCNc1nc(-c2ccccc2)nc2c1nnn2Cc1ccccc1C(F)(F)F`, the inhibition in experiment [1] and in experiment [2] was less than 50% throughout.
`Clc1ccccc1Cn1nnc2c(NC3CC3)nc(-c3ccccc3)nc21` registered a Ki at Adenosine receptor A1 of 11 nM. Also, the inhibition in experiment [1] and in experiment [2] was less than 50% throughout.
For the compound `CCCNc1nc(-c2ccccc2)nc2c1nnn2Cc1ccccc1Cl`, the affinity at Adenosine receptor A1 corresponds to a Ki of 101 nM. Also, the inhibition in experiment [1] and in experiment [2] was less than 50% each time.
For the compound `CCCNc1nc(-c2ccccc2)nc2c1nnn2Cc1ccccc1`, at Adenosine receptor A1, affinity was put at a Ki of 37 nM. Moreover, the inhibition in experiment [1] and in experiment [2] was less than 50% in each case.
On to `OCCCNc1nc(-c2ccccc2)nc2c1nnn2Cc1ccccc1Cl`, for which the Ki on Adenosine receptor A1 came out at 33 nM. Moreover, the inhibition in experiment [1] and in experiment [2] was less than 50% in each case.
On Adenosine receptor A1, `CCCCCCNc1nc(-c2ccccc2)nc2c1nnn2Cc1ccccc1F` returned a Ki of 25 nM. Also, the inhibition in experiment [1] and in experiment [2] was less than 50% each time.
Regarding `c1ccc(Cn2nnc3c(NC4CCCC4)nc(-c4ccccc4)nc32)cc1`, the Ki at Adenosine receptor A1 was 11 nM. Also, the inhibition in experiment [1] and in experiment [2] was less than 50% throughout.
At Adenosine receptor A1, `OCCCNc1nc(-c2ccccc2)nc2c1nnn2Cc1ccccc1C(F)(F)F` came in with a Ki of 147 nM. Moreover, the inhibition in experiment [1] and in experiment [2] was less than 50% in each case.
The compound `CC(O)CNc1nc(-c2ccccc2)nc2c1nnn2Cc1ccccc1` (stereo not given) gave a Ki on Adenosine receptor A1 of 7.5 nM. The inhibition in experiment [1] and in experiment [2] was less than 50% throughout.
On to `CC(O)CNc1nc(-c2ccccc2)nc2c1nnn2Cc1ccccc1C(F)(F)F` (stereo not given), for which the inhibition in experiment [1] and in experiment [2] was less than 50% each time.
On Adenosine receptor A1, `Clc1ccccc1Cn1nnc2c(NC3CCCC3)nc(-c3ccccc3)nc21` gave an inhibitory constant (Ki) of 9 nM. Further, the inhibition in experiment [1] and in experiment [2] was less than 50% throughout.
On Adenosine receptor A1, `CC(O)CNc1nc(-c2ccccc2)nc2c1nnn2Cc1ccccc1Cl` (stereo not given) displayed a Ki of 32 nM. The inhibition in experiment [1] and in experiment [2] was less than 50% in each case.
Regarding `CCNc1nc(-c2ccccc2)nc2c1nnn2Cc1ccccc1C(F)(F)F`, the inhibition in experiment [1] and in experiment [2] was less than 50% throughout.
In the case of `CNc1nc(-c2ccccc2)nc2c1nnn2Cc1ccccc1F`, the Ki at Adenosine receptor A1 came to 25 nM. The inhibition in experiment [1] and in experiment [2] was less than 50% throughout.
At Adenosine receptor A1, `CNc1nc(-c2ccccc2)nc2c1nnn2Cc1ccccc1C(F)(F)F` registered a Ki of 14.9 nM. Further, the inhibition in experiment [1] and in experiment [2] was less than 50% each time.
For `CCCCNc1nc(-c2ccccc2)nc2c1nnn2Cc1ccccc1C(F)(F)F`, at Adenosine receptor A1, the Ki came to 6.5 nM. For the same compound, the inhibition in experiment [1] and in experiment [2] was less than 50% each time.
As for `c1ccc(Cn2nnc3c(NC4CC4)nc(-c4ccccc4)nc32)cc1`, at Adenosine receptor A1, the Ki turned out to be 11.3 nM. Also, the inhibition in experiment [1] and in experiment [2] was less than 50% throughout.
Consider `CCNc1nc(-c2ccccc2)nc2c1nnn2Cc1ccccc1F`, for which, on Adenosine receptor A1, the Ki turned out to be 11 nM. The inhibition in experiment [1] and in experiment [2] was less than 50% in each case.
The compound `FC(F)(F)c1ccccc1Cn1nnc2c(NC3CCCC3)nc(-c3ccccc3)nc21` had a Ki on Adenosine receptor A1 of 0.6 nM. The inhibition in experiment [1] and in experiment [2] was less than 50% throughout.
Consider `OCCNc1nc(-c2ccccc2)nc2c1nnn2Cc1ccccc1F`, for which the affinity on Adenosine receptor A1, expressed as Ki, was 54 nM. The inhibition in experiment [1] and in experiment [2] was less than 50% each time.
`CCNc1nc(-c2ccccc2)nc2c1nnn2Cc1ccccc1Cl`: the affinity at Adenosine receptor A1 corresponds to a Ki of 463 nM. Further, the inhibition in experiment [1] and in experiment [2] was less than 50% in each case.
On to `CCNc1nc(-c2ccccc2)nc2c1nnn2Cc1ccccc1`, for which the Ki on Adenosine receptor A1 came out at 91 nM. For the same compound, the inhibition in experiment [1] and in experiment [2] was less than 50% each time.
`FC(F)(F)c1ccccc1Cn1nnc2c(NC3CCCCC3)nc(-c3ccccc3)nc21` displayed a Ki on Adenosine receptor A1 of 6.8 nM. Further, the inhibition in experiment [1] and in experiment [2] was less than 50% throughout.
Consider `CCCCNc1nc(-c2ccccc2)nc2c1nnn2Cc1ccccc1F`, for which, on Adenosine receptor A1, affinity was put at a Ki of 4.3 nM. Also, the inhibition in experiment [1] and in experiment [2] was less than 50% throughout.
